One assay deals with Alternaria brassicicola. The experiment in a line: Antifungal activity against Alternaria brassicicola after 4 to 14 days by serial dilution method. Type of assay: functional. An outline of the steps:
(§1)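 Fungal strains kept on potato dextrose agar. Antifungal activity tested following NCCLS recommendations, with MIC values as the read-out. Prochloraz served as positive control.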

A short description of assay [1]: Antifungal activity against Bipolaris oryzae after 4 to 14 days by serial dilution method. Type of assay: functional. In a few lines: (§2)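 Fungus maintained on potato dextrose agar. Antifungal activity determined as MIC following NCCLS (National […] for Clinical Laboratory Standards) recommendations, with prochloraz as the reference antifungal.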
A short description of assay [2]: Cytotoxicity against human HeLa cells assessed as decrease in cell viability after 6 days by MTT assay. Type of assay: functional, cell-based. The note with it: 144 h. An outline of the steps:
(§3)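 Cell lines from College of Pharmacy, Hebei University, grown in DMEM with 5% fetal bovine serum at 37 °C under 5% CO2. Viability read by MTT method, IC50 values derived. Epirubicin served as positive control.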

The nature of assay [3]: Cytotoxicity against human MCF7 cells assessed as decrease in cell viability after 6 days by MTT assay. Format: functional, cell-based. The note with it: MCF7, 144 h. In a few lines: as §3
Assay [4] can be described thus: Antifungal activity against Ceratocystis paradoxa moreau after 4 to 14 days by serial dilution method. Type of assay: functional. The note with it: Thielaviopsis. In a few lines: as §1
In another assay the test system is Alternaria citri. The experiment in a line: Antifungal activity against Alternaria citri after 4 to 14 days by serial dilution method. Format: functional. An outline of the steps:
as §2

A short description of assay [5]: Antifungal activity against Exserohilum turcicum after 4 to 14 days by serial dilution method. Type of assay: functional. The note with it: Setosphaeria turcica. An outline of the steps: as §1
The subject of the next assay is Colletotrichum truncatum. The experiment in a line: Antifungal activity against Colletotrichum capsici after 4 to 14 days by serial dilution method. Type of assay: functional. In a few lines:
as §1

Assay [6] in a line: Antifungal activity against Diaporthe medusaea nitschke after 4 to 14 days by serial dilution method. Format: functional. Particulars: Diaporthe rudis. An outline of the steps: as §1
Assay [7] in a line: Cytotoxicity against human A549 cells assessed as decrease in cell viability after 6 days by MTT assay. Type of assay: functional, cell-based. Particulars: A549, 144 h. An outline of the steps: as §3
The nature of assay [8]: Antifungal activity against Pestallozzia theae after 4 to 14 days by serial dilution method. Format: functional. In a few lines: as §1
A short description of assay [9]: Antifungal activity against Phytophthora parasitica var. nicotianae after 4 to 14 days by serial dilution method. Format: functional. An outline of the steps:
as §1

Molecules are shown by their SMILES.

For the molecule `COc1c(O)cc2ccc3c(OC)c(O)ccc3c2c1OC`, the MIC (in the assay on Alternaria brassicicola; in assay [1]; in [4]; with Alternaria citri; in [5]; in the assay on Colletotrichum truncatum) was > 400 µM each time. Moreover, the MIC in assay [6], in assay [8] and in [9] was > 400 µM each time. The IC50 in [2], in assay [3] and in assay [7] was > 10 µM each time.

`COc1cc(O)c2c(c1-c1c(OC)cc(O)c3c1CCc1cc(O)ccc1-3)CCc1cc(O)ccc1-2`: the MIC (in the assay on Alternaria brassicicola; in [1]; in assay [4]; in the assay with Alternaria citri; in assay [5]; against Colletotrichum truncatum) was > 400 µM throughout. Further, the MIC in assay [6], in [8] and in assay [9] was > 400 µM each time. Besides, the IC50 in [2], in assay [3] and in assay [7] was > 10 µM each time.

As to `COc1cc(O)c2c(c1)CCc1cc(O)c(-c3c(O)c4cccc(O)c4c4c(OC)cc(OC)cc34)cc1-2`, the MIC (with Alternaria brassicicola; in [1]; in [4]; in the assay on Alternaria citri; in [5]; against Colletotrichum truncatum) was > 400 µM each time. For the same molecule, the MIC in [6], in [8] and in assay [9] was > 400 µM each time. Besides, the IC50 in assay [2], in assay [3] and in [7] was > 10 µM throughout.

The values are drawn from ChEMBL document CHEMBL3860028, “Bioactive Phenanthrene and Bibenzyl Derivatives from the Stems of Dendrobium nobile” (J Nat Prod, 2016).
